ChEMBL document CHEMBL5724801, “EUbOPEN Chemogenomics Library - Multiplex” (2024)
Where “and” joins values, the source holds several entries; their conditions need not be identical. Identical values can stand only once.

Tested on: HEK-293T
Assay: Multiplex assay against HEK293T
Assay type: toxicity, cell-based
Settings: human
Outline: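 Per cents of healthy-nucleus cells form the tubulin, mitochondrial-mass and membrane-permeability phenotype values. Live cells were stained at seeding with Hoechst33342, BioTracker Green Microtubule Cytoskeleton Dye, MitoTracker Red and Annexin V Alexa Fluor 680. After compound addition they were imaged on a CQ1 microscope at 37°C and 5% CO2, and CellPathfinder machine-learning gating split them into Hoechst high-intensity objects or normal cells, normal cells into healthy, pyknosed or fragmented nuclei, and pyknosed cells into mitotic or apoptotic.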

[1] = 12 h, 1 µM, compound concentration 1 uM
[2] = 12 h, 10 µM, compound concentration 10 uM
[3] = 24 h, 1 µM, compound concentration 1 uM
[4] = 24 h, 10 µM, compound concentration 10 uM
[5] = 48 h, 1 µM, compound concentration 1 uM
[6] = 48 h, 10 µM, compound concentration 10 uM

## CC[C@@H](C)Nc1nc(C)nc2c(-c3ccc(OC)nc3C)c(C)nn12 [PEXACERFONT]
[1]
  Population Apoptotic (%): 33% and 47%
  Population Fragmented Nuclei (%): 7% and 5%
  Population Healthy Nuclei (%): 79% and 82%
  Population Hoechst High Intensity Objects (%): 6% and 8%
  Population Membrane Permeable-Phenotype (%): 0%
  Population Mitochondria Different-Phenotype (%): 45% and 61%
  Population Mitotic Cells (%): 66% and 52%
  Population Normal (%): 93% and 91%
  Population Pyknosed Nuclei (%): 13% and 11%
  Population Tubulin-Different-Phenotype (%): 34% and 31%
  Total Cell Count: 399 and 314
[2]
  Population Apoptotic (%): 38% and 41%
  Population Fragmented Nuclei (%): 6% and 9%
  Population Healthy Nuclei (%): 75% and 74%
  Population Hoechst High Intensity Objects (%): 8% and 11%
  Population Membrane Permeable-Phenotype (%): 0% and 1%
  Population Mitochondria Different-Phenotype (%): 59% and 75%
  Population Mitotic Cells (%): 61% and 58%
  Population Normal (%): 91% and 88%
  Population Pyknosed Nuclei (%): 17% and 16%
  Population Tubulin-Different-Phenotype (%): 54% and 55%
  Total Cell Count: 451 and 321
[3]
  Population Apoptotic (%): 24% and 45%
  Population Fragmented Nuclei (%): 8% and 13%
  Population Healthy Nuclei (%): 79% and 76%
  Population Hoechst High Intensity Objects (%): 3% and 7%
  Population Membrane Permeable-Phenotype (%): 0%
  Population Mitochondria Different-Phenotype (%): 26% and 34%
  Population Mitotic Cells (%): 75% and 54%
  Population Normal (%): 96% and 92%
  Population Pyknosed Nuclei (%): 11% and 9%
  Population Tubulin-Different-Phenotype (%): 21% and 15%
  Total Cell Count: 508 and 387
[4]
  Population Apoptotic (%): 37% and 33%
  Population Fragmented Nuclei (%): 6% and 7%
  Population Healthy Nuclei (%): 79% and 78%
  Population Hoechst High Intensity Objects (%): 7% and 13%
  Population Membrane Permeable-Phenotype (%): 1% and 0%
  Population Mitochondria Different-Phenotype (%): 46% and 70%
  Population Mitotic Cells (%): 62% and 66%
  Population Normal (%): 92% and 86%
  Population Pyknosed Nuclei (%): 14%
  Population Tubulin-Different-Phenotype (%): 52% and 48%
  Total Cell Count: 612 and 371
[5]
  Population Apoptotic (%): 26% and 41%
  Population Fragmented Nuclei (%): 12% and 10%
  Population Healthy Nuclei (%): 80%
  Population Hoechst High Intensity Objects (%): 2%
  Population Membrane Permeable-Phenotype (%): 0% and 1%
  Population Mitochondria Different-Phenotype (%): 22% and 27%
  Population Mitotic Cells (%): 73% and 58%
  Population Normal (%): 97%
  Population Pyknosed Nuclei (%): 7% and 9%
  Population Tubulin-Different-Phenotype (%): 20% and 19%
  Total Cell Count: 816 and 520
[6]
  Population Apoptotic (%): 40%
  Population Fragmented Nuclei (%): 13% and 10%
  Population Healthy Nuclei (%): 77% and 72%
  Population Hoechst High Intensity Objects (%): 7% and 18%
  Population Membrane Permeable-Phenotype (%): 1% and 0%
  Population Mitochondria Different-Phenotype (%): 45% and 53%
  Population Mitotic Cells (%): 59% and 60%
  Population Normal (%): 92% and 81%
  Population Pyknosed Nuclei (%): 9% and 17%
  Population Tubulin-Different-Phenotype (%): 38% and 36%
  Total Cell Count: 692 and 390

## CCCCC1=NC2(CCCC2)C(=O)N1Cc1ccc(-c2ccccc2-c2nnn[nH]2)cc1 [IRBESARTAN]
[1]
  Population Apoptotic (%): 24% and 28%
  Population Fragmented Nuclei (%): 9% and 8%
  Population Healthy Nuclei (%): 79% and 78%
  Population Hoechst High Intensity Objects (%): 9% and 4%
  Population Membrane Permeable-Phenotype (%): 0%
  Population Mitochondria Different-Phenotype (%): 34% and 63%
  Population Mitotic Cells (%): 75% and 71%
  Population Normal (%): 91% and 95%
  Population Pyknosed Nuclei (%): 10% and 12%
  Population Tubulin-Different-Phenotype (%): 17% and 20%
  Total Cell Count: 500 and 353
[2]
  Population Apoptotic (%): 50% and 56%
  Population Fragmented Nuclei (%): 7% and 6%
  Population Healthy Nuclei (%): 70% and 78%
  Population Hoechst High Intensity Objects (%): 5% and 13%
  Population Membrane Permeable-Phenotype (%): 2% and 0%
  Population Mitochondria Different-Phenotype (%): 46% and 66%
  Population Mitotic Cells (%): 50% and 43%
  Population Normal (%): 94% and 86%
  Population Pyknosed Nuclei (%): 22% and 15%
  Population Tubulin-Different-Phenotype (%): 50% and 33%
  Total Cell Count: 219 and 351
[3]
  Population Apoptotic (%): 31% and 34%
  Population Fragmented Nuclei (%): 9%
  Population Healthy Nuclei (%): 79% and 80%
  Population Hoechst High Intensity Objects (%): 4% and 7%
  Population Membrane Permeable-Phenotype (%): 0%
  Population Mitochondria Different-Phenotype (%): 24% and 45%
  Population Mitotic Cells (%): 68% and 65%
  Population Normal (%): 95% and 92%
  Population Pyknosed Nuclei (%): 10% and 9%
  Population Tubulin-Different-Phenotype (%): 15% and 14%
  Total Cell Count: 625 and 456
[4]
  Population Apoptotic (%): 27% and 41%
  Population Fragmented Nuclei (%): 6% and 11%
  Population Healthy Nuclei (%): 77%
  Population Hoechst High Intensity Objects (%): 3% and 10%
  Population Membrane Permeable-Phenotype (%): 1% and 0%
  Population Mitochondria Different-Phenotype (%): 37% and 49%
  Population Mitotic Cells (%): 72% and 58%
  Population Normal (%): 96% and 89%
  Population Pyknosed Nuclei (%): 15% and 11%
  Population Tubulin-Different-Phenotype (%): 32% and 22%
  Total Cell Count: 287 and 434
[5]
  Population Apoptotic (%): 29% and 23%
  Population Fragmented Nuclei (%): 11% and 9%
  Population Healthy Nuclei (%): 81% and 84%
  Population Hoechst High Intensity Objects (%): 3% and 2%
  Population Membrane Permeable-Phenotype (%): 0% and 1%
  Population Mitochondria Different-Phenotype (%): 21% and 19%
  Population Mitotic Cells (%): 70% and 76%
  Population Normal (%): 96% and 97%
  Population Pyknosed Nuclei (%): 7% and 6%
  Population Tubulin-Different-Phenotype (%): 15% and 8%
  Total Cell Count: 958 and 705
[6]
  Population Apoptotic (%): 25% and 46%
  Population Fragmented Nuclei (%): 15% and 12%
  Population Healthy Nuclei (%): 75% and 80%
  Population Hoechst High Intensity Objects (%): 1% and 3%
  Population Membrane Permeable-Phenotype (%): 0%
  Population Mitochondria Different-Phenotype (%): 21% and 26%
  Population Mitotic Cells (%): 75% and 53%
  Population Normal (%): 98% and 96%
  Population Pyknosed Nuclei (%): 9% and 6%
  Population Tubulin-Different-Phenotype (%): 15%
  Total Cell Count: 473 and 684
